High-throughput results (PubChem BioAssay)
KCNQ1 act – potentiators or activators of human KCNQ1 potassium channel. B-score at 10 µM. AID 2648. 310,000 tested, 0.35% active. P51787. CHO-K1 KCNQ1, thallium flux FluxOR fluorescence; stronger effect = higher value;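 active means fluorescence ratio B-score, a plate-corrected score, at least three library SD, with initial intensity B-score within 5 SD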
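assay system = CHO-K1 cells stably expressing KCNQ1 | medium = assay buffer, equal DMSO in all wells | timing = 37 °C overnight plating, 90-min dark dye load, 20-min compound pretreatment | measured by = kinetic FluxOR thallium fluorescence, 10-s 1-Hz baseline, 110-s post-stimulus read | measure = fluorescence change relative to baseline, converted to B score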
hERG protect – hERG (human) protection from proarrhythmic block. Q12809. CHO-hERG, FluxOR thallium flux, dofetilide IC70 present. activation (rescue from dofetilide block), less the hit threshold, % at 10 µM. 310,000 tested, 0.51% active;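 active means activation above the mean of controls blocked by dofetilide plus 5 SD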;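 further: thallium influx through hERG after potassium depolarization seen as dye fluorescence rise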
KCNQ1 block – blocks the human KCNQ1 potassium channel; P51787; B-score at 10 µM; AID 2642; CHO-K1 KCNQ1, FluxOR thallium flux fluorescence; stronger effect = higher value; 310,000 tested, 1.3% active;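 active means compounds whose thallium flux B-score, printed positive for inhibition, exceeds three library SD while starting fluorescence stays within three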;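 further: channel opened by potassium depolarization with thallium stimulus after 20 min compound exposure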
KCNK3 block – human KCNK3 channel inhibition, primary screen. AID 602410. B-score at 10 µM. 340,000 tested, 0.84% active. CHO-KCNK3 thallium flux, FluxOR fluorescence; stronger effect = lower value. O14649;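 active means B-score under library mean minus 4 SD, starting fluorescence ratio at most library mean plus 5 SD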;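 further: more negative B-score means stronger inhibition of thallium flux through KCNK3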
Kir21 block – Kir2.1 (mouse) channel inhibition | 310,000 tested, 0.85% active | P35561 | B-score at 10 µM | HEK293-Kir2.1, FluxOR thallium flux fluorescence; stronger effect = lower value | AID 1672;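 active means fluorescence ratio B-score at or below minus 3 SD of library scores, with starting-brightness B-score within 2 SD, cut at about -4.2 in these data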;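 further: channel flux triggered by added potassium and thallium sulfate stimulus; B-score of peak minus minimum fluorescence over baseline after thallium stimulus; more negative B-score means stronger Kir2.1 block with less thallium influx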
KCNK9 inh – inhibitors of human KCNK9 two-pore domain potassium channel; AID 488922; 310,000 tested, 1.2% active; HEK293 KCNK9, FluxOR thallium flux fluorescence; stronger effect = lower value; B-score at 10 µM;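 active means ratio B-score over 3 SD below the library mean, with starting fluorescence within 5 SD of its mean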;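 further: negative B-score means less thallium flux so channel inhibition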
Target sequence (Q9NPC2 whole entry, looked up, the tested form may be a part): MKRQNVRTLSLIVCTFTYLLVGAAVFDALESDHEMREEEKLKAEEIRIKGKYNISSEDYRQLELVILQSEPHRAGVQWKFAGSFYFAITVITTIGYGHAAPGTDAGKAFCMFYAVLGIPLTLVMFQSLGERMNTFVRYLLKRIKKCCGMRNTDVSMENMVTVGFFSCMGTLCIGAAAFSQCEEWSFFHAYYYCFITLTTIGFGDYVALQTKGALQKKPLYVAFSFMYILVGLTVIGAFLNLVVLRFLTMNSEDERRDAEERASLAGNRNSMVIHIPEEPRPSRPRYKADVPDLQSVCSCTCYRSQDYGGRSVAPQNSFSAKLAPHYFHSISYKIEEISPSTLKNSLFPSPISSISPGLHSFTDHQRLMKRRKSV
KCNK3 confirm – confirmation of human KCNK3 two-pore domain potassium channel inhibitors; ratio percent of control, % at 10 µM; 2,400 tested, 99% active; CHO-KCNK3 thallium flux, FluxOR fluorescence; 0% buffer, 100% carvedilol maximal block; shares compounds with KCNK3 block;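 active means ratio percent of control, averaged over triplicates, above buffer control mean plus 5 SD, cut at about 64% in these data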;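 further: ratio is the fluorescence rise from min to max over baseline after thallium stimulus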
KCNK3 uninduced – KCNK3 inhibitor counter-screen hit in non-induced cells; shares compounds with KCNK3 block; non-induced KCNK3 parental cells, FluxOR thallium flux; stronger effect = lower value; thallium flux ratio (lower = more inhibition) at 10 µM; 2,400 tested, 40% active;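 active means thallium flux ratio, averaged over three wells, more than 5 SD below the buffer control mean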;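 further: host cells are CHO cells without KCNK3 induction; ratio is peak minus trough fluorescence over baseline then normalized to buffer controls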
The depositor's hits bear a star. In the library only some 3.8% were active in any assay of this set; here they are far more common.

Results for COc1ccc(OCC(O)CN2CCc3ccccc3C2)cc1 (stereo not drawn) ?
KCNQ1 act: inactive; hERG protect: -2; KCNQ1 block: inactive; KCNK3 block: inactive; Kir21 block: 2.3; KCNK9 inh: inactive

What do the screens show for `COc1ccc(S(=O)(=O)N(C)C[C@H]2Oc3c(NS(=O)(=O)c4cn(C)cn4)cccc3C(=O)N([C@H](C)CO)C[C@@H]2C)cc1`?
KCNK3 block: inactive

What do the screens show for `CN(CCOc1ccccc1)CC(=O)Nc1cccc(Br)c1`?
KCNQ1 act: inactive; hERG protect: -14; KCNQ1 block: inactive; KCNK3 block: -9.2*; Kir21 block: 0.03; KCNK9 inh: inactive; KCNK3 confirm: 94*; KCNK3 uninduced: inactive

Results for CCOC(=O)C1=C(C)N=C2SCCC(=O)N2C1c1cccs1 (stereo not drawn) ?
KCNQ1 act: inactive; hERG protect: -1; KCNQ1 block: inactive; KCNK3 block: inactive; Kir21 block: -0.05; KCNK9 inh: inactive

How did COc1ccc(CCN(C)C/C=C/c2ccccc2[N+](=O)[O-])cc1OC do in these assays?
KCNQ1 act: inactive; hERG protect: -7; KCNQ1 block: inactive; KCNK3 block: inactive; Kir21 block: 0.96; KCNK9 inh: inactive

How did COc1ccc(Cl)cc1NC(=O)CN(C)C(=O)c1ccc(N2CCCCC2)c([N+](=O)[O-])c1 do in these assays?
KCNQ1 act: inactive; hERG protect: -8; KCNQ1 block: inactive; KCNK3 block: inactive; Kir21 block: 0.47; KCNK9 inh: inactive

How did CC1=CC2C(C(O)CC3(C)C2CC(C)C32OCOC23COCO3)C2(C)C/C(=C\O)C(=O)C=C12 (stereo not drawn) do in these assays?
KCNK3 block: inactive

Results for CCc1ccc(NC(=O)CN(c2ccccc2)S(=O)(=O)N(C)C)cc1 ?
KCNQ1 act: inactive; hERG protect: -4; KCNQ1 block: inactive; KCNK3 block: -10*; Kir21 block: 1.6; KCNK9 inh: inactive; KCNK3 confirm: 103*; KCNK3 uninduced: inactive

How did CCOC(=O)/C(=C\c1ccc(N2CCC(c3ccccc3)=N2)cc1)C(C)=O do in these assays?
KCNK3 block: -12*; KCNK3 confirm: 0; KCNK3 uninduced: inactive

Results for Cc1onc(-c2ccc(Cl)cc2Cl)c1-c1csc(COc2ccccc2)n1 ?
KCNQ1 act: inactive; hERG protect: -4; KCNQ1 block: inactive; KCNK3 block: -9.6*; Kir21 block: -0.45; KCNK9 inh: inactive; KCNK3 confirm: 101*; KCNK3 uninduced: 0.15*

Results for CC(Oc1ccccc1)C(=O)Nc1cccc(-c2nc3ccccc3[nH]2)c1 (stereo not drawn) ?
KCNQ1 act: inactive; hERG protect: -23; KCNQ1 block: inactive; KCNK3 block: -11*; Kir21 block: -0.33; KCNK9 inh: -7.4*; KCNK3 confirm: 100*; KCNK3 uninduced: 0.14*

Results for COc1cc(CC(=O)Nc2sc3c(c2C(N)=O)CCCC3)cc(OC)c1OC ?
KCNQ1 act: inactive; hERG protect: -3; KCNQ1 block: inactive; KCNK3 block: inactive; Kir21 block: -0.52; KCNK9 inh: inactive

Results for Cc1ccc(C(C#N)c2ccc(C(=O)c3ccc(F)cc3)cc2)cc1 (stereo not drawn) ?
KCNQ1 act: inactive; hERG protect: -14; KCNQ1 block: 13*; KCNK3 block: -8.8*; Kir21 block: 0.72; KCNK9 inh: inactive; KCNK3 confirm: 99*; KCNK3 uninduced: 0.12*

Results for COc1cccc(Oc2ccc(C(F)(F)F)cc2NC(=O)CCc2nc3ccccc3c(=O)[nH]2)c1 ?
KCNQ1 act: inactive; hERG protect: -15; KCNQ1 block: inactive; KCNK3 block: inactive; Kir21 block: 0.92; KCNK9 inh: -7*; KCNK3 confirm: 97*; KCNK3 uninduced: inactive

What do the screens show for `O=C(CN(Cc1ccccc1Cl)C(=O)c1csnn1)NC1CCCC1`?
KCNQ1 act: inactive; hERG protect: -3; KCNQ1 block: inactive; KCNK3 block: inactive; Kir21 block: 1.1; KCNK9 inh: inactive

How did Cc1cc(/C=C2\SC(=S)NC2=O)c(C)n1-c1cccc(O)c1 do in these assays?
KCNQ1 act: inactive; hERG protect: -17; KCNQ1 block: inactive; KCNK3 block: -8.9*; Kir21 block: -2.7; KCNK9 inh: -7.3*; KCNK3 confirm: 113*; KCNK3 uninduced: 0.15*

How did C(=N\N1CCN(Cc2ccccc2)CC1)/c1cccs1 do in these assays?
KCNQ1 act: inactive; hERG protect: -4; KCNQ1 block: inactive; KCNK3 block: inactive; Kir21 block: 1.9; KCNK9 inh: inactive

What do the screens show for `COC(=O)c1sccc1NC(=O)c1ccc(C(C)C)cc1`?
KCNQ1 act: inactive; hERG protect: -10; KCNQ1 block: inactive; KCNK3 block: -11*; Kir21 block: -1.8; KCNK9 inh: inactive; KCNK3 confirm: 100*; KCNK3 uninduced: inactive

What do the screens show for `CN1CCN(CC(O)COc2ccc(Cl)cc2)CC1` (stereo not drawn)?
KCNQ1 act: inactive; hERG protect: -4; KCNQ1 block: inactive; KCNK3 block: inactive; Kir21 block: -1.6; KCNK9 inh: inactive

What do the screens show for `CN1CC(c2ccccc2)C2(SC(=S)N(Cc3ccco3)C2=O)C12C(=O)Nc1ccccc12` (stereo not drawn)?
KCNQ1 act: inactive; hERG protect: -3; KCNQ1 block: inactive; KCNK3 block: inactive; Kir21 block: -1.6; KCNK9 inh: inactive

What do the screens show for `O=C(COn1nnc2ccc(S(=O)(=O)N3CCOCC3)cc21)Nc1c(F)c(F)c(F)c(F)c1F`?
KCNQ1 act: inactive; hERG protect: -11; KCNQ1 block: inactive; KCNK3 block: -8.8*; Kir21 block: -1.2; KCNK9 inh: -7.4*; KCNK3 confirm: 87*; KCNK3 uninduced: inactive

What do the screens show for `COc1ccc(C)cc1S(=O)(=O)N1CCN(C(=O)c2ncoc2-c2ccccc2F)CC1`?
KCNQ1 act: inactive; hERG protect: -12; KCNQ1 block: inactive; KCNK3 block: inactive; Kir21 block: -1.6; KCNK9 inh: inactive

Results for S=C(c1ccc(-c2cc(Cl)ccc2Cl)o1)N1CCOCC1 ?
KCNQ1 act: inactive; hERG protect: -9; KCNQ1 block: inactive; KCNK3 block: -8.9*; Kir21 block: 0.7; KCNK9 inh: inactive; KCNK3 confirm: 126*; KCNK3 uninduced: 0.14*
